Rows were chosen to be rich in hits. Some 5.7% of all compounds tested hit in one or more screens of this group.
Mdm2-MdmX inh = inhibitors of human Mdm2-MdmX association, primary screen, cell-based, luminescence, split luciferase, SaOS-2, uHTS; inhibition, % at 8 µM; Protein Mdm4 (Homo sapiens) + E3 ubiquitin-protein ligase Mdm2 (Homo sapiens), …; SaOS-2 split-luciferase Mdm2/MdmX complementation; 330,000 compounds, 3% hits;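 active means inhibition of at least 50% at 8 µM in the primary screen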
SKKanGAS inh = S. pyogenes SKKanGAS growth inhibitors in kanamycin, primary screen, streptokinase expression inhibitor project, SKKanGAS strain, BacTiter-Glo luminescence; inhibition, % at 7.5 µM; 300,000 compounds, 1.3% hits; 6 h;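 active means mean replicate score, as percent of positive control median, at least 50; inconclusive means mean below 50 but one replicate at or above 50; inactive means mean and every replicate below 50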;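 further: strain carries kanamycin resistance gene driven by streptokinase promoter and grows in 40 µg/ml kanamycin; loss of luminescence reflects streptokinase promoter inhibition or plain growth inhibition; 0% = median of DMSO wells and 100% = positive control at its reference dose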
Calb FLC = C. albicans growth inhibition with fluconazole, primary screen, CaCi-2 strain, Alamar Blue fluorescence. C. albicans CaCi-2 (fluconazole-resistant clinical isolate) + fluconazole, 48 h. AID 1979, 2009. growth inhibition, % (test concentration not listed). 300,000 compounds, 0.57% hits;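 active means growth inhibition above about 58% in most replicates, limit read from the data, passing the limit was not always enough; inconclusive means exactly half the replicates above a set limit; inactive means most replicates below a set limit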;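 further: all wells also contain fluconazole at 8 µg/ml as a sub-toxic cotreatment; 0% = median of DMSO wells and 100% = median of geldanamycin control wells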
Beta apoptosis = inhibitors of cytokine-induced beta cell apoptosis, primary screen, luminescence; INS-1E cytokine-induced death, ATP luminescence, 48 h; percent of positive-control rescue, neutral wells zero; protection from apoptosis, % (concentration not given with the values); 300,000 compounds, 0.8% hits;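 active means Every replicate reaches about 75%, or at least half do and their mean reaches it too, limit read from the data; inconclusive means At least half of replicates reach the limit but their mean does not; inactive means Under half of replicates reach the limit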;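 further: 0% = cytokine-treated negative control wells and 100% = positive control rescue; higher means more ATP so stronger rescue from cytokine killing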
CSC inhib = cancer stem cell viability inhibitors, primary screen, luminescence | cancer stem cell-like cells viability | inhibition, % at 7.5 µM | 300,000 compounds, 1.1% hits; in the data active means inhibition above about 75%; inconclusive means no clear call, values can overlap the other calls; tested in HMLE shEcad cells
T cruzi repl = inhibitors of intracellular T. cruzi growth, primary screen, luminescence, NIH3T3 host cells | T. cruzi beta-gal in NIH3T3, 90 h | inhibition, % (no concentration beside the values) | 300,000 compounds, 1.4% hits | AID 1885, 2009;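 active means mean inhibition across valid replicates above about 55%, limit read from the data; inconclusive means mean below that limit but half or more replicates reach it; inactive means mean below it, under half of replicates reach it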;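 further: signal also drops with host cell toxicity which is not excluded here; 0% = plate median of DMSO wells and 100% = zero luminescence signal; higher percent means less beta-gal luminescence so fewer parasites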
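Assay system: NIH/3T3 host cells with β-galactosidase reporter T. cruzi; input: 5,000 host fibroblasts per well; compound: single 50 nL compound addition per well in DMSO; timing: ≥90 h infection period, 3 h prior cell attachment; measured by: GalScreen β-gal luminescence, detergent lysis, 60 min; evaluation: percent inhibition of parasite-derived β-gal signal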
An asterisk follows results filed as active; ? = inconclusive; nt = no result given.

SMILES | Mdm2-MdmX inh | SKKanGAS inh | Calb FLC | Beta apoptosis | CSC inhib | T cruzi repl
CCN(CC)CCNC(=O)c1cc(S(=O)(=O)N2CCc3ccccc32)cn1C | 24.7 | -1.1 | -12.0 | -6.7 | -4.0 | -18.5
Cc1ccc(N(CC(=O)NCc2ccco2)C(=O)CNS(=O)(=O)c2ccccc2)c(C)c1 | 3.0 | -2.5 | 2.9 | 3.0 | 4.2 | 4.3
CCOC(=O)c1cc(C#N)c(N2CCN(C)CC2)nc1-c1ccccc1 | -8.6 | -0.2 | -30.9 | -9.4 | nt | 56.9*
COC(=O)c1ccc(SCC(=O)NCc2ccccc2)c([N+](=O)[O-])c1 | -13.1 | -1.6 | 1.7 | 4.2 | -7.7 | 5.0
Cc1cc(OCCCn2ccnc2)ccc1C(C)C | -12.0 | -1.8 | -10.5 | -1.2 | 44.4 | 73.9*
CCCCCCc1c(C)nc(-n2[nH]c(C)c(CCO)c2=O)[nH]c1=O | 9.8 | 10.5 | 93.1* | 2.9 | -5.8 | -15.0
Cc1ccc(C(C)C)c(OCC(=O)NC2CCN(C)CC2)c1 | 21.0 | -13.1 | nt | -1.0 | 10.4 | 63.6*
CN(C)CCCN(C(=O)c1ccco1)c1nc2c(F)cc(F)cc2s1 | 31.4 | -4.3 | -29.2 | -1.8 | -8.2 | 57.1*
CCOc1ccc(C(c2c(NC(=O)c3ccccc3)sc(C)c2C)N2CCN(CCO)CC2)cc1 (configuration not stated) | 15.4 | -3.2 | -4.3 | 3.0 | 29.4 | 29.8
CCN(CC1CCCN(CCc2cccc(OC)c2)C1)C(=O)c1ccc(COC)o1 (configuration not stated) | -0.4 | -7.2 | -3.2 | -1.1 | 16.6 | 77.4*
O=C(NCC1CCCN(Cc2cccc(C(F)(F)F)c2)C1)c1ccc(F)cc1 (configuration not stated) | -2.8 | -2.1 | -9.3 | -5.5 | -0.3 | 57.0*
C/C(=N\Nc1nc(C)cc(-c2ccccc2)n1)c1cccc(N)c1 | -1.6 | 7.8 | -2.8 | 88.9* | 9.6 | -11.6
O=C(N/N=C/c1cn(-c2ccccc2)nc1-c1ccc(F)cc1)c1ccc(Br)o1 | 34.0 | 26.4 | 3.9 | 109.8* | 31.1 | 22.4
CCc1nnc(NC(=O)CSc2nnc3c(n2)[nH]c2ccccc23)s1 | 14.7 | -15.1 | 10.4 | -0.6 | -26.3 | -21.6
Cc1cc(C(=O)NC2CCCc3c2cnn3-c2ccc(C)c(C)c2)nc(C)n1 (configuration not stated) | 4.3 | 17.4 | 22.3 | -13.7 | 26.1 | -3.8
COc1ccccc1NC(=O)C1=C(C)NC2=C(C(=O)CC(c3ccc(OC)c(OC)c3)C2)C1c1coc2ccccc2c1=O (configuration not stated) | 34.9 | 19.3 | 23.8 | 27.3 | 18.6 | 36.8
c1ccc(Nc2nc(N3CCCC3)nc(N3CCCC3)n2)cc1 | -7.8 | 5.4 | -8.5 | 2.7 | 10.4 | 4.8
CC(=O)c1cc(-c2ccc(F)cc2)n(CCC(=O)Nc2cccnc2)c1C | -0.9 | 4.0 | -3.4 | -3.5 | -3.5 | -0.4
C=CCn1c(NC(=O)c2ccccc2)nc2ccccc21 | 21.1 | 65.4* | 31.6 | nt | 12.0 | 31.1
Cc1cc(/C=C2\SC(=O)N(C)C2=O)c(C)n1-c1ccc(O)cc1 | 14.8 | 87.8* | 13.1 | 6.3 | -5.3 | 4.1
CC(C)c1nc(-c2ccccc2)c(-c2ccccc2)[nH]1 | 7.1 | -2.5 | -15.0 | 87.7* | -2.9 | 4.0
O=C(Cn1c(-c2ccccc2)c[n+]2ccsc12)c1ccccc1 | 8.5 | -1.4 | -53.0 | 14.8 | -4.8 | 68.8*
Cn1c(=O)c2c(nc(N3CCCCC3)n2CC(O)COc2ccccc2)n(C)c1=O (configuration not stated) | -10.1 | -2.0 | -16.9 | -0.7 | -7.8 | 3.9
COc1cc(NC(=O)Cc2nn(C)c(=O)c3ccccc23)cc(OC)c1 | 17.6 | 1.2 | -0.3 | nt | -4.6 | -16.9
CN1C(=O)/C(=C\c2ccccc2OCc2ccccc2)SC1=S | 15.4 | 2.1 | 6.1 | 3.3 | 11.1 | 0.1
SMILES | Mdm2-MdmX inh | SKKanGAS inh | Calb FLC | Beta apoptosis | CSC inhib | T cruzi repl
CN(C)c1ccc(C(CNS(=O)(=O)c2ccc3ccccc3c2)N2CCOCC2)cc1 (configuration not stated) | -9.7 | -6.0 | -4.9 | -5.7 | -2.7 | 10.1
CC(=O)Nc1cccc(OCC(=O)Nc2sccc2C(N)=O)c1 | -40.4 | -0.9 | -6.8 | 1.7 | -8.9 | -6.1
O=C(NC1CCCC1)C1CC(O)CN1C(=O)Nc1ccccc1 (configuration not stated) | 0.4 | -8.7 | -4.8 | 4.2 | -14.0 | -3.2
COCCN(Cc1cccs1)S(=O)(=O)c1ccc(-c2ccc(=O)[nH]n2)s1 | 15.7 | 1.8 | -1.9 | 10.4 | -3.2 | -11.9
COc1ccc(-n2c(C)cc(C(=O)Cn3nnc4ccccc4c3=O)c2C)cc1 | -9.8 | 12.5 | 1.2 | 1.4 | 18.7 | 22.9
CC(NCc1ccncc1)C12CC3CC(CC(C3)C1)C2 (configuration not stated) | 0.5 | 6.4 | 13.8 | -3.1 | -14.8 | 62.6*
O=C(O)c1cn(C2CC2)c2cc(N3CCN(S(=O)(=O)c4ccc5c(c4)OCCO5)CC3)c(F)cc2c1=O | 12.0 | 121.1* | -29.2 | 10.8 | -0.8 | 10.1
CC(=O)Nc1ccc(NC(=O)CSc2ccc3nnc(CCNS(=O)(=O)c4ccc(C)cc4)n3n2)cc1 | -15.0 | -4.7 | 77.1* | -8.1 | -4.1 | -19.9
O=C1/C(=C/c2ccc(C(=O)O)cc2)CCC/C1=C\c1ccc(C(=O)O)cc1 | -11.4 | 4.4 | -13.9 | 0.4 | -4.8 | -17.7
CCC(C)[C@H](NC(=O)Nc1ccccc1F)C(=O)OC (some centres not stated) | 1.6 | -14.0 | -9.6 | 6.7 | 3.0 | -16.1
CCCn1ncc(CN2CCCC(C(=O)c3cccc(OC(C)C)c3)C2)c1C (configuration not stated) | 33.1 | -6.9 | -22.5 | -1.7 | 37.4 | 55.0*
COc1ccccc1Oc1cn[nH]c1-c1ccc(OCC(=O)NN)cc1O | -23.3 | 49.5* | 2.6 | nt | nt | -8.5
O=C(NCCc1ccco1)C(=O)NCC1OCCCN1S(=O)(=O)c1ccc(F)cc1 (configuration not stated) | -0.1 | -6.3 | 1.1 | 2.1 | 0.6 | -11.6
C/C(=N\Nc1ncc(Cl)cc1Cl)c1ccccn1 | nt | 58.2* | 98.4* | nt | nt | 68.5*
O=C(c1cccc(C(F)(F)F)c1)C1CCCN(Cc2ccc(OCCO)cc2)C1 (configuration not stated) | 0.4 | -6.8 | -20.4 | 1.0 | 25.0 | 62.7*
O=C(Nc1ccccc1Cc1ccccc1)c1ccncc1 | 7.7 | -1.7 | -10.9 | -1.4 | -0.6 | 59.2*
CC(=O)c1ccccc1NC(=O)CSc1nnc(Cc2csc(C)n2)o1 | -0.6 | -3.2 | -5.2 | -1.7 | -5.5 | -1.3
COC(=O)c1c(NC(=O)Cc2cccs2)sc(C(=O)N2CCCCC2)c1C | 7.4 | 1.3 | 2.0 | -2.0 | -11.8 | 23.4
Cc1ccc2nc(N(CCCN(C)C)C(=O)c3ccc(Br)s3)sc2c1 | 22.6 | -3.1 | 17.4 | -3.2 | -0.8 | 61.7*
COc1cc(C(=O)OC2CC3CCC2(C)C3(C)C)ccc1OC(C)=O (configuration not stated) | -5.4 | 9.5 | -1.1 | nt | 81.3* | 30.4
CCCc1nc(NC(=O)c2ccccc2)nc(NC(=O)c2ccccc2)n1 | -9.4 | -1.7 | -5.6 | nt | -5.8 | -4.6
N#CCC(=O)N/N=C/c1cn(Cc2ccccc2C#N)c2ccccc12 | 22.7 | 21.9 | 18.8 | -0.5 | -9.1 | -17.3

High-throughput results as filed in PubChem BioAssay.
